Values after ≈ are worked out from the molar mass of the structure shown.
Legend:
[1] = tested on: CYP2C19, CYP2D6, CYP3A4, UGT2B4, and UGT2B7; test: Inhibition of CYP and UGT enzymes; format: in vitro ADME; conditions: at therapeutic concentration ranges; data on file
Solubility in water = format: physicochemical
monkeys = test: Multiple-dose toxicity study up to 28 days in monkeys; format: in vivo
[2] = In vitro Caco-2 permeability; format: in vitro ADME; conditions: human
[3] = Metabolite profile in liver microsomes; format: in vitro ADME
[4] = Plasma and urine pharmacokinetics, part I SAD study; format: in vivo, human; conditions: for CL/F / Fe0‐72h (fraction excreted in urine): geometric mean (geometric CV%)
Method in brief: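 Healthy adults randomized 6:2 to oral test compound or placebo (n = 8/cohort), fasted ≥10 h, no food ≥4 h postdose. Solution given as 150 mL in diluted Ora-Sweet plus 90 mL water rinse. Plasma sampled predose to 72 h. UHPLC-MS/MS with deuterated internal standard; plasma 2.5–1000 μg/L (LLOQ 2.5), urine 2–800 μg/L (LLOQ 2.0). Noncompartmental analysis; power-model ln-regression of Cmax/AUC on dose, slope with 90% CI.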

## O[C@H]1CCCN[C@@H]1CCCn1cnc2c(Cl)c(Cl)ccc21 [Bersiporocin]
[1]
  inhibition of CYP and UGT enzymes: did not inhibit
Solubility in water
  solubility: 19.6 mg/mL (≈ 59.6 mM)
monkeys; calculated from NOAEL in monkeys, safety factor = 10
  maximum recommended starting dose for a 60 kg adult: 154.8 mg
monkeys; monkeys, concluded not to be an adverse event, transient
  clinical observation in toxicity study: vomiting was observed
[2]
  Papp: 7.67 ± 1.06 ×10⁻⁶ cm/s
[3]
  number of metabolites identified: 21
[4]; SAD single 100 mg capsule
  CL/F: 156.48 (58.10) L/h
  Fe0‐72h (fraction excreted in urine): 10.01 (45.08) %
[4]; SAD single 100 mg solution
  CL/F: 340.72 (48.72) L/h
  Fe0‐72h (fraction excreted in urine): 7.59 (32.47) %
[4]; SAD single 300 mg capsule
  CL/F: 196.59 (47.06) L/h
  Fe0‐72h (fraction excreted in urine): 7.42 (43.31) %
[4]; SAD single 500 mg tablet
  CL/F: 213.75 (53.27) L/h
  Fe0‐72h (fraction excreted in urine): 42.18 (180.78) %
[4]; SAD single 600 mg capsule
  CL/F: 312.07 (222.08) L/h
  Fe0‐72h (fraction excreted in urine): 3.09 (341.55) %
[4]; human, plasma, oral, t 1/2, range, SAD, enteric coated capsule
  half-life: 6.91 to 9.9 h
[4]; single dose of enteric coated capsule
  dose dependence of plasma concentration: dose‐proportional manner
[4]; urine PK data from SAD or MAD
  role of renal elimination: renal elimination was not the major clearance pathway
